Measurements taken from ChEMBL document CHEMBL1149614, “Exomethylene pyranonucleosides: efficient synthesis and biological evaluation of 1-(2,3,4-trideoxy-2-methylene-beta-d-glycero-hex-3-enopyranosyl)thymine” (Bioorg Med Chem, 2007).

Assays:
Rotavirus [1] = experiment: Antiviral activity against Rotavirus RF in human Caco-2 cells assessed as neutralization of virus in solution before its attachment after 72 hrs; type: functional, organism-based; details: Caco-2, 72 h
Outline: (§1)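 Threefold dilutions from 0.5 mg/mL were co-incubated with rotavirus RF in trypsin-supplemented DMEM for 12 h at 37 °C, 5% CO2, before infecting monolayers. Results are mean % of virus-only control (n = 6) for each dilution. IC50 taken from the concentration–effect curve.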

[2] = Cytotoxicity against rhesus monkey MA104 cells after 72 hrs; type: functional; details: Macaca mulatta, MA104, 72 h
Caco-2 [3] = experiment: Cytotoxicity against human Caco-2 cells after 72 hrs; type: functional; details: Caco-2, 72 h
Outline: (§2)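 H4 or Caco-2 cells (6 × 10⁶ per plate) treated with 3-fold serial dilutions from 0.5 mg/mL and held 72 h at 37 °C in a humidified incubator. Results are mean % of treated (n = 2) versus control (n = 24) absorbance.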

[4] = Tumor selectivity index, ratio of CC50 for human H4 cells to CC50 for rhesus monkey MA104 cells; type: functional
H4 = experiment: Cytotoxicity against human H4 cells after 72 hrs; type: functional; details: H4, 72 h; outline: as §2
[5] = Selectivity index, ratio of CC50 for rhesus monkey MA104 cells to IC50 for Rotavirus RF; type: functional
[6] = Tumor selectivity index, ratio of CC50 for human H4 cells to CC50 for human Caco-2 cells; type: functional
Outline: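 Ratio of 72 h crystal-violet CC50 in H4 cells to CC50 in Caco-2 cells.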

[7] = Selectivity index, ratio of CC50 for rhesus monkey MA104 cells to IC50 for Rotavirus RF after attachment to MA104 cells
Rotavirus [8] = experiment: Antiviral activity against Rotavirus RF infected in rhesus monkey MA104 cells assessed as neutralization of virus in solution before its attachment after 72 hrs; type: functional, organism-based; details: MA104, 72 h; outline: as §1
Caco-2 [9] = experiment: Growth inhibition of human Caco-2 cells after 10 days; type: functional, cell-based; details: Caco-2, 240 h
Outline: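 Caco-2 monolayers in DMEM/10% fetal bovine serum received 3-fold dilutions from 0.5 mg/mL, six wells per compound, for 10 days at 37 °C, humidified. Colonies counted in each well. Results are mean % colony number of treated (n = 2) versus control (n = 24) wells.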

Rotavirus [10] = experiment: Antiviral activity against Rotavirus RF in rhesus monkey MA104 cells assessed as inhibition of infectivity following virus attachment after 72 hrs; type: functional, organism-based; details: MA104, 72 h
Outline: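 Monolayers infected with rotavirus RF for 1 h at 37 °C in 5% CO2, then washed with unsupplemented DMEM and immediately given 3-fold serial dilutions from 0.5 mg/mL. Results are mean % of virus-only control absorbance (n = 6).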

[11] = Selectivity index, ratio of CC50 for human Caco-2 cells to IC50 for Rotavirus RF; type: functional

| SMILES | IC50 (Rotavirus [1]) [µM] | CC50 [2] [µM] | CC50 (Caco-2 [3]) [µM] | Ratio [4] | CC50 (H4) [µM] | Ratio CC50/IC50 [5] | Ratio [6] | Ratio CC50/IC50 [7] | IC50 (Rotavirus [8]) [µM] | IC50 (Caco-2 [9]) [µM] | IC50 (Rotavirus [10]) [µM] | Ratio CC50/IC50 [11] |
| --- | --- | --- | --- | --- | --- | --- | --- | --- | --- | --- | --- | --- |
| C=C1[C@@H](O)[C@@H](O)[C@@H](CO)O[C@H]1n1cc(C)c(=O)[nH]c1=O | 2.46 | 211 | 70.4 | 8.3 | 1760 | 85.8 | 24.9 | 30.03 | 2.46 | 21.1 | 7.03 | 28.61 |
| Cc1cn([C@@H]2O[C@H](CO)[C@H](O)[C@H](O)C2=O)c(=O)[nH]c1=O | 2.44 | 210 | 69.9 | 8.3 | 1750 | 85.9 | 25 | 30.03 | 2.44 | 0.7 | 6.98 | 28.65 |
| C=C1C=C[C@@H](CO)O[C@H]1n1cc(C)c(=O)[nH]c1=O | – | 480 | 2000 | 0.0058 | 2.8 | – | 0.0014 | 5.99 | – | 79.9 | 79.9 | – |
| C=C1C=C[C@@H](COC(c2ccccc2)(c2ccccc2)c2ccccc2)O[C@H]1n1cc(C)c(=O)[nH]c1=O | – | 244 | 1020 | 0.16 | 40.6 | – | 0.04 | 60 | – | 0.4 | 4.06 | – |
| O=c1[nH]cc(F)c(=O)[nH]1 [FLUOROURACIL] | – | 231 | – | 16.67 | 3840 | – | 10 | – | – | – | – | – |
| Cc1cn([C@H]2C[C@H](N=[N+]=[N-])[C@@H](CO)O2)c(=O)[nH]c1=O [ZIDOVUDINE] | – | – | – | – | – | 3.01 | – | 10.03 | 74.6 | – | 22.4 | 0.75 |
